# Results from ChEMBL document CHEMBL3585325, “Discovery of (1R,2S)-2-{[(2,4-Dimethylpyrimidin-5-yl)oxy]methyl}-2-(3-fluorophenyl)-N-(5-fluoropyridin-2-yl)cyclopropanecarboxamide (E2006): A Potent and Efficacious Oral Orexin Receptor Antagonist” (J Med Chem, 2015).
# pIC50, pKi: −log10 of the molar value.
# Tests used:
# [1] = Drug uptake in C57BL/6NCrlCrlj mouse CSF at 10 mg/kg, po administered as single dose measured after 1 hr by LC-MS/MS analysis; type: ADME, organism-based, Cerebrospinal fluid; conditions: read-out: Drug uptake
# Outline: (§1)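 Male C57BL/6NCrlCrlj mice given a single 10 mg/kg oral dose as a suspension in 0.5% aqueous methylcellulose. At 1 or 3 h, under pentobarbital anesthesia, CSF was taken from the cisterna magna and then blood from the abdominal aorta (spun to plasma). Samples were acetonitrile-precipitated with deuterated internal standard and run by LC-MS/MS. Values are mean with SEM.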
# [2] = Plasma protein binding in C57BL/6N mouse at 10 mg/kg, po administered as single dose by equilibrium dialysis method; type: ADME, organism-based; conditions: read-out: PPB (converted)
# Mus musculus [3] = assay: Sleep promoting activity in C57BL/6NCrlCrlj mouse assessed as increase in non-REM sleep at 10 mg/kg, po administered immediately prior to beginning of dark cycle measured during first 3 hrs after drug administration by electroencephalogram/electromyogram analysis (reference value: 62.6 min); type: functional
# Outline: (§2)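 Male C57BL/6NCrlCrlj mice implanted with EEG/EMG electrodes were dosed orally in 10% Cremophor EL, 5% DMSO in saline just before lights-off (ZT12) and recorded from ZT12 to ZT20. Group sizes were n=6 dosed and n=7 vehicle. Stages were scored by software with blinded visual confirmation; cumulative first-3-h times are mean with SEM. Dunnett's test was run after one-way ANOVA.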
# Mus musculus [4] = assay: Sleep promoting activity in C57BL/6NCrlCrlj mouse assessed as increase in REM sleep at 10 mg/kg, po administered immediately prior to beginning of dark cycle measured during first 3 hrs after drug administration by electroencephalogram/electromyogram analysis (reference value: 0.6 min); type: functional; outline: as §2
# Mus musculus [5] = assay: Sleep promoting activity in C57BL/6NCrlCrlj mouse assessed as increase in REM sleep at 30 mg/kg, po administered immediately prior to beginning of dark cycle measured during first 3 hrs after drug administration by electroencephalogram/electromyogram analysis (reference value: 0.6 min); type: functional; outline: as §2
# Cytochrome P450 2C8 = target: T1, Cytochrome P450 2C8 (Homo sapiens, UniProt P10632); assay: Inhibition of CYP2C8 in human liver microsomes using rosiglitazone as susbtrate incubated for 30 mins prior to substrate addition for 10 mins by LC-MS/MS analysis; type: ADME
# T1 sequence (P10632 whole entry): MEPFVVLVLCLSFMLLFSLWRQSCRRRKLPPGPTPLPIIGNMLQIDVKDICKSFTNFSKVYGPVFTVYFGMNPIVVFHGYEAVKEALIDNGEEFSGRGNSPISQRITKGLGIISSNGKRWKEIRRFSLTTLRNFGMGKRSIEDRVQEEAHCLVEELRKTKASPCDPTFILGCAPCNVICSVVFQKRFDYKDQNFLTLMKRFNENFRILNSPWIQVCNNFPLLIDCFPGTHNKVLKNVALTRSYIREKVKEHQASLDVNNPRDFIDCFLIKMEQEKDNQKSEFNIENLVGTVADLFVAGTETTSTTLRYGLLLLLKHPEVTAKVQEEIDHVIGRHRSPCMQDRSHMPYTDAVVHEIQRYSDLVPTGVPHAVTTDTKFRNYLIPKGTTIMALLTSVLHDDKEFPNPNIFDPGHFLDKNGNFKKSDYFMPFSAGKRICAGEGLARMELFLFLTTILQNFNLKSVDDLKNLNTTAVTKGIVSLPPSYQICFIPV
# [6] = target: T2, Orexin/Hypocretin receptor type 1 (Homo sapiens, UniProt O43613); assay: Binding affinity to human OX1R expressed in HEK-293 cells assessed as inhibition of orexin A-induced calcium accumulation by FLIPR assay; type: cell-based, HEK293
# T2 sequence (O43613 whole entry): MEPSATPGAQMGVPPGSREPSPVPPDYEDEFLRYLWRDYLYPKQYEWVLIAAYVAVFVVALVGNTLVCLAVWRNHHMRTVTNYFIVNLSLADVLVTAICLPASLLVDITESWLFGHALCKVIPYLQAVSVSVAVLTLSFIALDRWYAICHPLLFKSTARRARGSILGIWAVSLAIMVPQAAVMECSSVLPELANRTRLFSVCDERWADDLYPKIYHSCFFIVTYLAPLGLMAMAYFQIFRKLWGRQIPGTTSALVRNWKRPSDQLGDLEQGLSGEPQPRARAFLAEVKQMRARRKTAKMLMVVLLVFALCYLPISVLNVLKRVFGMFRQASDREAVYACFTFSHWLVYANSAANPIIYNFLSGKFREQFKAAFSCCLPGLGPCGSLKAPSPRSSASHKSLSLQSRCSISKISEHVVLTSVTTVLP
# Outline: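 HEK-293 cells expressing human OX1R, seeded at 16000 cells/well and grown overnight at 37 °C, then loaded with Calcium 4 dye in HEPES buffer with 0.1% BSA (1 h at 37 °C, 15 min at RT). Compound was equilibrated 30 min at RT before orexin-A was added. Fluorescence read at ex 480/em 540 nm on FDSS6000; response taken as peak/baseline ratio. Orexin-A EC50 was determined in each experiment.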
# [7] = Plasma clearance in C57BL/6NCrlCrlj mouse at 1 mg/kg, iv by LC-MS/MS analysis; type: ADME, organism-based
# Outline: (§3)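 Male C57BL/6NCrlCrlj mice dosed intravenously at 1 mg/kg in 10% DMSO in water. Blood was taken from the tail vein at set time points and spun to plasma. Concentrations were measured by LC-MS/MS (MRM, positive mode) against a 1/x²-weighted standard curve with internal standard. Parameters came from noncompartmental analysis.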
# [8] = Half life in C57BL/6NCrlCrlj mouse at 1 mg/kg, iv by LC-MS/MS analysis; type: ADME, organism-based; conditions: in vivo; outline: as §3
# [9] = Tmax in C57BL/6NCrlCrlj mouse at 10 mg/kg, po by LC-MS/MS analysis; type: ADME, organism-based; conditions: in vivo
# Outline: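 Male C57BL/6NCrlCrlj mice dosed orally at 10 mg/kg in 10% Cremophor EL, 5% DMSO in saline. Tail-vein blood was taken at set time points and spun to plasma. Quantified by LC-MS/MS (MRM, positive mode) with internal standard and a 1/x²-weighted calibration. Parameters came from noncompartmental analysis.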
# [10] = AUC (0 to infinity) in C57BL/6NCrlCrlj mouse at 30 mg/kg, po by LC-MS/MS analysis; type: ADME, organism-based; set-up: dose 30 mg/kg, time infinity, route oral; conditions: in vivo
# [11] = Half life in C57BL/6NCrlCrlj mouse at 30 mg/kg, po by LC-MS/MS analysis; type: ADME, organism-based; conditions: in vivo
# [12] = Cmax in C57BL/6NCrlCrlj mouse at 30 mg/kg, po by LC-MS/MS analysis; type: ADME, organism-based; set-up: dose 30 mg/kg, route oral; conditions: in vivo
# [13] = Plasma concentration in C57BL/6NCrlCrlj mouse at 10 mg/kg, po administered as single dose measured after 1 hr by LC-MS/MS analysis; type: ADME, organism-based; outline: as §1
structure (smiles),measurement,setting,value
Cc1ncc(OC[C@@]2(c3cccc(F)c3)C[C@H]2C(=O)Nc2ccc(F)cn2)c(C)n1 [LEMBOREXANT],concentration at 1 h,[1],32.8 nM
same,fraction unbound,[2],0.148
same,Time,Mus musculus [3],99.3 min
same,Time,Mus musculus [4],3.6 min
same,Time,Mus musculus [5],9.3 min
same,pIC50,Cytochrome P450 2C8,< 4.70
same,pKi,[6],8.24
same,clearance,[7],17.7 mL/min/kg
same,half-life,[8],2.16 h
same,Tmax,[9],0.25 h
same,AUC(0-inf),[10],4130 ng·h/mL
same,half-life,[11],1.94 h
same,Cmax,[12],961 ng/mL
same,concentration at 1 h,[13],633 nM
